{"source": "ChEMBL document CHEMBL5715947", "about": "(Blood Cancer J, 2011)", "key": {"MOLM-13 [1]": {"system": "MOLM-13", "assay": "Induction of cell cycle arrest in human MOLM-13 cells harboring FLT3-ITD mutant assessed decrease in cell accumulation at S phase after 24 hrs by Propidium iodide staining based flow cytometric analysis", "assay_type": "functional", "how_it_was_run": "(§1)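 Cells then fixed in ice-cold 70% ethanol, stained with 20 ng/ml propidium iodide, and cell-cycle phases measured by flow cytometry.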"}, "MV4-11 [2]": {"system": "MV4-11", "assay": "Antitumor activity against human MV4-11 cells harboring FLT-3 ITD mutant xenografted in BALB/c nude mouse assessed as tumor growth inhibition at 25 mg/kg, po administered daily for 21 days relative to control", "assay_type": "functional", "conditions": "MV4-11, 504 h, time 21 day, read-out: TGI", "how_it_was_run": "(§2)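 Female BALB/c nude mice implanted s.c. in right flank with 1 × 10^7 MV4-11 cells in serum-free medium mixed 1:1 with Matrigel. Randomised on day 11 at mean 146–150 mm3 (n=10/group); oral hydrochloride salt once daily for 21 days in 0.5% methylcellulose/0.1% Tween-80. Doses are free-base equivalents; caliper twice weekly; ANOVA with Dunnett's test.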"}, "RS4-11 [3]": {"system": "RS4-11", "assay": "Induction of cell cycle arrest in human RS4-11 cells assessed decrease in cell accumulation at S phase after 24 hrs by Propidium iodide staining based flow cytometric analysis", "assay_type": "functional", "how_it_was_run": "as §1"}, "MOLM-13 [4]": {"system": "MOLM-13", "assay": "Antitumor activity against human MOLM-13 cells harboring FLT-3 ITD mutant xenografted in BALB/c nude mouse assessed as decrease in metastatic incidence at 150 mg/kg, po bid administered daily for 7 days", "assay_type": "functional", "conditions": "time 7 day"}, "MV4-11 [5]": {"system": "MV4-11", "assay": "Induction of apoptosis in human MV4-11 cells harboring FLT3-ITD mutant assessed viable cells at 0.03 uM after 72 hrs by AnnexinV-FITC/Propidium iodide staining based flow cytometric analysis (reference value: 90.5 %)", "assay_type": "functional"}, "MV4-11 [6]": {"system": "MV4-11", "assay": "Induction of cell cycle arrest in human MV4-11 cells harboring FLT3-ITD mutant assessed increase in cell accumulation at G1 phase after 24 hrs by Propidium iodide staining based flow cytometric analysis", "assay_type": "functional", "how_it_was_run": "as §1"}, "MOLM-13 [7]": {"system": "MOLM-13", "assay": "Antitumor activity against human MOLM-13 cells harboring FLT-3 ITD mutant xenografted in BALB/c nude mouse assessed as decrease in phosphorylated STAT5 at Y694 residue at 150 mg/kg, po measured after 3 hrs by Western blot analysis", "assay_type": "functional, organism-based", "how_it_was_run": "(§3)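 Mice bearing s.c. MOLM-13 xenografts given a single oral dose of 150 mg/kg. Tumours harvested at 3 h; lysates immunoblotted for phospho-FLT3, -STAT3, -STAT5, -Akt and total actin.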"}, "[8]": {"assay": "Antiproliferative activity against human derived Acute myeloid leukemic cells assessed as reduction in cell viability incubated for 48 hr by CellTiter-Glo assay", "assay_type": "functional, cell-based", "conditions": "Leukemia cell"}, "MV4-11 [9]": {"system": "MV4-11", "assay": "Induction of apoptosis in human MV4-11 cells harboring FLT3-ITD mutant assessed viable cells at 0.03 uM after 48 hrs by AnnexinV-FITC/Propidium iodide staining based flow cytometric analysis (reference value: 86.15 %)", "assay_type": "functional"}, "MV4-11 [10]": {"system": "MV4-11", "assay": "Antitumor activity against human MV4-11 cells harboring FLT-3 ITD mutant xenografted in BALB/c nude mouse assessed as tumor growth inhibition at 100 mg/kg, po administered daily for 21 days relative to control", "assay_type": "functional", "conditions": "MV4-11, 504 h, time 21 day, read-out: TGI", "how_it_was_run": "as §2"}, "MV4-11 [11]": {"system": "MV4-11", "assay": "Antitumor activity against human MV4-11 cells harboring FLT-3 ITD mutant xenografted in BALB/c nude mouse assessed as tumor growth inhibition at 50 mg/kg, po administered daily for 21 days relative to control", "assay_type": "functional", "conditions": "MV4-11, 504 h, time 21 day, read-out: TGI", "how_it_was_run": "as §2"}, "MOLM-13 [12]": {"system": "MOLM-13", "assay": "Antitumor activity against human MOLM-13 cells harboring FLT-3 ITD mutant xenografted in BALB/c nude mouse assessed as decrease in phosphorylated STAT3 at Y704 residue at 150 mg/kg, po measured after 3 hrs by Western blot analysis", "assay_type": "functional, organism-based", "how_it_was_run": "as §3"}, "MV4-11 [13]": {"system": "MV4-11", "assay": "Induction of apoptosis in human MV4-11 cells harboring FLT3-ITD mutant assessed necrotic cells at 0.03 uM after 48 hrs by AnnexinV-FITC/Propidium iodide staining based flow cytometric analysis (reference value: 0.45 %)", "assay_type": "functional"}, "MV4-11 [14]": {"system": "MV4-11", "assay": "Induction of cell cycle arrest in human MV4-11 cells harboring FLT3-ITD mutant assessed decrease in cell accumulation at S phase after 24 hrs by Propidium iodide staining based flow cytometric analysis", "assay_type": "functional", "how_it_was_run": "as §1"}, "MV4-11 [15]": {"system": "MV4-11", "assay": "Induction of apoptosis in human MV4-11 cells harboring FLT3-ITD mutant assessed late apoptotic cells at 0.03 uM after 48 hrs by AnnexinV-FITC/Propidium iodide staining based flow cytometric analysis (reference value: 1.56 %)", "assay_type": "functional"}, "[16]": {"assay": "Antiproliferative activity against relapsed human derived M5b Fab type Acute myeloid leukemic cells harboring FLT3-ITD mutant assessed as reduction in cell viability incubated for 48 hr by CellTiter-Glo assay", "assay_type": "functional, cell-based", "conditions": "Leukemia cell", "how_it_was_run": "(§4)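 Primary AML peripheral blood or bone marrow mononuclear cells thawed and expanded ex vivo; blasts counted between day 10 and 13, characterised by CD123 FACS and FLT3 genotyping. Blasts treated 48 h; proliferation IC50 read by CellTiter-Glo.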"}, "[17]": {"assay": "Antiproliferative activity against relapsed human derived Acute myeloid leukemic cells assessed as reduction in cell viability incubated for 48 hr by CellTiter-Glo assay", "assay_type": "functional, cell-based", "conditions": "Leukemia cell", "how_it_was_run": "as §4"}, "RS4-11 [18]": {"system": "RS4-11", "assay": "Antiproliferative activity against human RS4-11 cells assessed as reduction in cell viability incubated for 48 hr by CellTiter-Glo assay", "assay_type": "functional, cell-based", "conditions": "RS4-11, 48 h"}, "[19]": {"assay": "(§5) Induction of apoptosis in human derived Acute myeloid leukemic cells assessed increase in cleaved caspase-3/7 after 16 hrs by Caspase-Glo 3/7 assay", "assay_type": "functional, cell-based", "conditions": "Leukemia cell", "how_it_was_run": "(§6)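 Expanded primary AML blasts at 300 000 cells/ml treated 16 h; caspase-3/7 activity read by Caspase-Glo 3/7 luminescence and EC50 for apoptosis induction determined.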"}, "Leukemia cell": {"system": "Leukemia cell", "assay": "as §5", "assay_type": "functional, cell-based", "how_it_was_run": "as §6"}, "MV4-11 [20]": {"system": "MV4-11", "assay": "Induction of apoptosis in human MV4-11 cells harboring FLT3-ITD mutant assessed necrotic cells at […] after 72 hrs by AnnexinV-FITC/Propidium iodide staining based flow cytometric analysis (reference value: 0.53 %)", "assay_type": "functional", "conditions": "dose 0.15 µM"}, "MV4-11 [21]": {"system": "MV4-11", "assay": "Induction of apoptosis in human MV4-11 cells harboring FLT3-ITD mutant assessed early apoptotic cells at […] after 72 hrs by AnnexinV-FITC/Propidium iodide staining based flow cytometric analysis (reference value: 7.34 %)", "assay_type": "functional", "conditions": "dose 0.15 µM"}, "[22]": {"assay": "Antiproliferative activity against human derived M2 Fab type Acute myeloid leukemic cells assessed as reduction in cell viability incubated for 48 hr by CellTiter-Glo assay", "assay_type": "functional, cell-based", "conditions": "Leukemia cell", "how_it_was_run": "as §4"}, "MV4-11 [23]": {"system": "MV4-11", "assay": "Induction of apoptosis in human MV4-11 cells harboring FLT3-ITD mutant assessed increase in cleaved caspase-3/7 after 16 hrs by Caspase-Glo 3/7 assay", "assay_type": "functional, cell-based"}, "MV4-11 [24]": {"system": "MV4-11", "assay": "Induction of apoptosis in human MV4-11 cells harboring FLT3-ITD mutant assessed late apoptotic cells at […] after 72 hrs by AnnexinV-FITC/Propidium iodide staining based flow cytometric analysis (reference value: 1.48 %)", "assay_type": "functional", "conditions": "dose 0.15 µM"}, "MV4-11 [25]": {"system": "MV4-11", "assay": "Induction of apoptosis in human MV4-11 cells harboring FLT3-ITD mutant assessed necrotic cells at 0.03 uM after 72 hrs by AnnexinV-FITC/Propidium iodide staining based flow cytometric analysis (reference value: 0.53 %)", "assay_type": "functional"}, "MV4-11 [26]": {"system": "MV4-11", "assay": "Induction of apoptosis in human MV4-11 cells harboring FLT3-ITD mutant assessed early apoptotic cells at 0.03 uM after 72 hrs by AnnexinV-FITC/Propidium iodide staining based flow cytometric analysis (reference value: 7.34 %)", "assay_type": "functional"}, "[27]": {"assay": "Antiproliferative activity against relapsed human derived M2 Fab type Acute myeloid leukemic cells harboring FLT3-ITD mutant assessed as reduction in cell viability incubated for 48 hr by CellTiter-Glo assay", "assay_type": "functional, cell-based", "conditions": "Leukemia cell", "how_it_was_run": "as §4"}}, "note": "Activity calls are given as the source filed them. The rule behind the calls is not given here.", "data": [{"smiles": "C1=N/C2=N/c3ccc(OCCN4CCCC4)c(c3)COC/C=C/COCc3cccc(c3)C(=C1)N2", "note": "[PACRITINIB]", "values": [{"measurement": "Activity", "setting": "MOLM-13 [1]", "value": "Dose-Dependent Effect"}, {"measurement": "inhibition in vivo at 25 mg/kg", "setting": "MV4-11 [2]", "value": 38, "unit": "%"}, {"measurement": "Activity", "setting": "RS4-11 [3]", "value": "Dose-Dependent Effect"}, {"measurement": "Activity", "setting": "MOLM-13 [4]", "value": 0.33}, {"measurement": "Activity", "setting": "MV4-11 [5]", "value": 72.52, "unit": "%"}, {"measurement": "Activity", "setting": "MV4-11 [6]", "value": "Dose-Dependent Effect"}, {"measurement": "Activity", "setting": "MOLM-13 [7]", "value": "Active"}, {"measurement": "IC50", "setting": "[8]", "value": 460, "unit": "nM"}, {"measurement": "Activity", "setting": "MV4-11 [9]", "value": 68.98, "unit": "%"}, {"measurement": "inhibition in vivo at 100 mg/kg", "setting": "MV4-11 [10]", "value": 121, "unit": "%"}, {"measurement": "inhibition in vivo at 50 mg/kg", "setting": "MV4-11 [11]", "value": 92, "unit": "%"}, {"measurement": "Activity", "setting": "MOLM-13 [12]", "value": "Active"}, {"measurement": "Activity", "setting": "MV4-11 [13]", "value": 0.94, "unit": "%"}, {"measurement": "Activity", "setting": "MV4-11 [14]", "value": "Dose-Dependent Effect"}, {"measurement": "Activity", "setting": "MV4-11 [15]", "value": 5.58, "unit": "%"}, {"measurement": "IC50", "setting": "[16]", "value": 250, "unit": "nM"}, {"measurement": "IC50", "setting": "[17]", "value": 1330, "unit": "nM"}, {"measurement": "IC50", "setting": "RS4-11 [18]", "value": 930, "unit": "nM"}, {"measurement": "EC50", "setting": "[19]", "value": 268, "unit": "nM"}, {"measurement": "Activity", "setting": "Leukemia cell", "value": "Dose-Dependent Effect"}, {"measurement": "Activity", "setting": "MV4-11 [20]", "value": 4.06, "unit": "%"}, {"measurement": "Activity", "setting": "MV4-11 [21]", "value": 58.69, "unit": "%"}, {"measurement": "IC50", "setting": "[22]", "value": 350, "unit": "nM"}, {"measurement": "Activity", "setting": "MV4-11 [23]", "value": "Dose-Dependent Effect"}, {"measurement": "EC50", "setting": "MV4-11 [23]; MV4-11, 16 h", "value": 960, "unit": "nM"}, {"measurement": "Activity", "setting": "MV4-11 [24]", "value": 15.1, "unit": "%"}, {"measurement": "Activity", "setting": "MV4-11 [25]", "value": 1.06, "unit": "%"}, {"measurement": "Activity", "setting": "MV4-11 [26]", "value": 22.69, "unit": "%"}, {"measurement": "IC50", "setting": "[27]", "value": 340, "unit": "nM"}]}]}
